Source: ChEMBL document CHEMBL1121639, “Analgesic narcotic antagonists. 5. 7,7-Dimethyldihydrocodeinones and 7,7-dimethyldihydromorphinones” (1981)
Calls of active or inactive are those of the source. The rule behind the calls is not given here.

Columns and labels:
Mus musculus [1] = experiment: Analgesic agonist activity in acetic acid induced mouse writhing assay, subcutaneous administration; assay type: functional; settings: sc
How it was run: (§1)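 Test agents given as solutions: salts in distilled water; free bases dissolved by adding 1 N HCl, then further diluted.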

Rattus norvegicus [2] = experiment: Analgesic agonist activity in heat stimulus rat tail-flick assay on subcutaneous administration; assay type: functional; settings: sc; how it was run: as §1
Rattus norvegicus [3] = organism: Rattus norvegicus; experiment: Narcotic antagonist activity against an ED80 of morphine in the modified rat tail-flick assay; assay type: functional
Mus musculus [4] = experiment: Compound was tested for the analgesic agonist activity in acetic acid induced mouse writhing assay on subcutaneous administration; Inactive at 16 umol/kg.; assay type: functional, organism-based; how it was run: as §1
Mus musculus [5] = experiment: Compound was tested for the analgesic agonist activity in acetic acid induced mouse writhing assay on subcutaneous administration; Inactive at 20 umol/kg.; assay type: functional, organism-based; how it was run: as §1
Mus musculus [6] = experiment: Compound was tested for the analgesic agonist activity in acetic acid induced mouse writhing assay on subcutaneous administration; Inactive at 25 umol/kg.; assay type: functional, organism-based; how it was run: as §1
Rattus norvegicus [7] = experiment: Compound was tested for analgesic agonist activity in heat stimulus rat tail-flick assay on subcutaneous administration; Inactive at 25 mg/kg; assay type: functional, organism-based; design: dose 25 mg/kg; how it was run: as §1
Mus musculus [8] = experiment: Compound was tested for the analgesic agonist activity in acetic acid induced mouse writhing assay on subcutaneous administration; Inactive at 25 umol/kg; assay type: functional, organism-based; how it was run: as §1
Rattus norvegicus [9] = experiment: Compound was tested for analgesic agonist activity in heat stimulus rat tail-flick assay on subcutaneous administration; Inactive at 25 umol/kg; assay type: functional, organism-based; how it was run: as §1
Mus musculus [10] = experiment: Compound was tested for the analgesic agonist activity in acetic acid induced mouse writhing assay on subcutaneous administration; Inactive at 23 umol/kg.; assay type: functional, organism-based; how it was run: as §1
Rattus norvegicus [11] = experiment: Compound was tested for the analgesic agonist activity in heat stimulus rat tail-flick assay; Inactive at 26 umol/kg; assay type: functional, organism-based; how it was run: as §1
Mus musculus [12] = experiment: Compound was tested for the analgesic agonist activity in acetic acid induced mouse writhing assay on subcutaneous administration; Inactive at 28 umol/kg.; assay type: functional, organism-based; how it was run: as §1
Mus musculus [13] = experiment: Compound was tested for the analgesic agonist activity in acetic acid induced mouse writhing assay on subcutaneous administration; Inactive at 26 umol/kg.; assay type: functional, organism-based; how it was run: as §1

Structure (SMILES) | ED50 (Mus musculus [1]) [µmol/kg] | ED50 (Rattus norvegicus [2]) [µmol/kg] | ED50 (Rattus norvegicus [3]) [µmol/kg] | further results
COc1ccc2c3c1O[C@H]1[C@@H]4OC[C@]4(C)[C@H](C)C4[C@@H](C2)N(C)CC[C@@]341 (some centres undefined) | 1.8 | > 23 | – | –
CC[C@@H]1C2[C@H]3Cc4ccc(OC)c5c4[C@@]2(CCN3C)[C@@H](O5)[C@@H]2OC[C@]12C (some centres undefined) | 11.1 | > 28 | – | –
CC1(C)CC2[C@H]3Cc4ccc(O)c5c4[C@@]2(CCN3CC2CCC2)[C@@H](O5)C1=O (some centres undefined) | 2.2 | – | > 24 | –
C[C@@H]1C2[C@H]3Cc4ccc(O)c5c4[C@@]2(CCN3CC2CCC2)[C@@H](O5)C(=O)C1(C)C (some centres undefined) | > 25 | – | > 25 | –
COc1ccc2c3c1O[C@H]1C(=O)C(C)(C)CC4[C@@H](C2)N(C)CC[C@@]341 (some centres undefined) | 3.9 | 9.8 | – | –
CC[C@@H]1C2[C@H]3Cc4ccc(O)c5c4[C@@]2(CCN3CC2CC2)[C@@H](O5)C(=O)C1(C)C (some centres undefined) | – | – | 2.4 | ED50 (Mus musculus [4]): inactive
COc1ccc2c3c1O[C@H]1[C@H](O)C(C)(C)CC4[C@@H](C2)N(C)CC[C@@]341 (some centres undefined) | 6.5 | 30.4 | – | –
CC[C@@H]1C2[C@H]3Cc4ccc(OC)c5c4[C@@]2(CCN3C)[C@@H](O5)[C@H](O)C1(C)C (some centres undefined) | 21.5 | > 22 | – | –
COc1ccc2c3c1O[C@H]1C(=O)C(C)(C)[C@H](C)C4[C@@H](C2)N(CC2CC2)CC[C@@]341 (some centres undefined) | > 26 | – | 7.3 | –
C[C@H]1[C@H]2Cc3ccc(O)cc3[C@]1(C)CCN2CC1CC1 [CYCLAZOCINE] | 0.41 | – | 0.81 | –
CC[C@@H]1C2[C@H]3Cc4ccc(OC)c5c4[C@@]2(CCN3CC2CC2)[C@@H](O5)C(=O)C1(C)C (some centres undefined) | – | – | > 20 | ED50 (Mus musculus [5]): inactive
COc1ccc2c3c1O[C@H]1C(=O)C(C)(C)[C@H](C)C4[C@@H](C2)N(CC2CCC2)CC[C@@]341 (some centres undefined) | 17.2 | – | 4.7 | –
CC[C@@H]1C2[C@H]3Cc4ccc(OC)c5c4[C@@]2(CCN3C)[C@@H](O5)C(=O)C1(C)C (some centres undefined) | 4.4 | 13.9 | – | –
COc1ccc2c3c1O[C@H]1C(=O)C(C)(C)CC4[C@@H](C2)N(CC2CC2)CC[C@@]341 (some centres undefined) | 5.3 | – | 6.7 | –
Oc1ccc2c(c1)[C@@]13CCCC[C@@]1(O)[C@@H](C2)N(CC1CCC1)CC3 [BUTORPHANOL] | 0.34 | – | 2 | –
COc1ccc2c3c1O[C@H]1[C@H](O)C(CO)(CO)CC4[C@@H](C2)N(C)CC[C@@]341 (some centres undefined) | – | – | – | ED50 (Mus musculus [6]): inactive; ED50 (Rattus norvegicus [7]): inactive
COc1ccc2c3c1O[C@H]1[C@@H]4OC[C@]4(C)CC4[C@@H](C2)N(C)CC[C@@]341 (some centres undefined) | 1.9 | > 30 | – | –

Structure (SMILES) | ED50 (Mus musculus [1]) [µmol/kg] | ED50 (Rattus norvegicus [2]) [µmol/kg] | ED50 (Rattus norvegicus [3]) [µmol/kg] | further results
COc1ccc2c3c1O[C@H]1[C@@H](O)C(C)(C)CC4[C@@H](C2)N(C)CC[C@@]341 (some centres undefined) | 12.7 | – | – | –
CC[C@@H]1C2[C@H]3Cc4ccc(OC)c5c4[C@@]2(CCN3C)[C@@H](O5)[C@H](O)C1(CO)CO (some centres undefined) | – | – | – | ED50 (Mus musculus [8]): inactive; ED50 (Rattus norvegicus [9]): inactive
COc1ccc2c3c1O[C@H]1C(=O)CC[C@H]4[C@@H](C2)N(C)CC[C@]314 [HYDROCODONE] | 2.4 | 5.2 | – | –
COc1ccc2c3c1O[C@H]1C(=O)C(C)(C)[C@H](C)C4[C@@H](C2)N(C)CC[C@@]341 (some centres undefined) | 2.5 | 4.2 | – | –
COc1ccc2c3c1O[C@H]1[C@H](O)C(C)(C)[C@H](C)C4[C@@H](C2)N(C)CC[C@@]341 (some centres undefined) | 3.8 | 15.6 | – | –
CC[C@@H]1C2[C@H]3Cc4ccc(OC)c5c4[C@@]2(CCN3CC2CCC2)[C@@H](O5)C(=O)C1(C)C (some centres undefined) | > 23 | – | > 23 | –
C[C@@H]1C2[C@H]3Cc4ccc(O)c5c4[C@@]2(CCN3CC2CC2)[C@@H](O5)C(=O)C1(C)C (some centres undefined) | – | – | 0.38 | ED50 (Mus musculus [10]): inactive
COc1ccc2c3c1O[C@H]1[C@@H](O)C=C[C@H]4[C@@H](C2)N(C)CC[C@@]341 [CODEINE] | 10.3 | 75 | – | –
CN1CC[C@]23c4c5ccc(O)c4O[C@H]2C(=O)CC[C@H]3[C@H]1C5 [HYDROMORPHONE] | – | 1.3 | – | –
CN1CC[C@]23c4c5ccc(O)c4O[C@H]2C(=O)C(C)(C)CC3[C@H]1C5 (some centres undefined) | 0.19 | 0.99 | – | –
COc1ccc2c3c1O[C@H]1[C@H](O)C(CO)(CO)[C@H](C)C4[C@@H](C2)N(C)CC[C@@]341 (some centres undefined) | > 26 | – | – | ED50 (Rattus norvegicus [11]): inactive
CC[C@@H]1C2[C@H]3Cc4ccc(O)c5c4[C@@]2(CCN3C)[C@@H](O5)C(=O)C1(C)C (some centres undefined) | 0.6 | 0.62 | – | –
CC1(C)CC2[C@H]3Cc4ccc(O)c5c4[C@@]2(CCN3CC2CC2)[C@@H](O5)C1=O (some centres undefined) | – | – | 1.2 | ED50 (Mus musculus [12]): inactive
COc1ccc2c3c1O[C@H]1C(=O)C(C)(C)CC4[C@@H](C2)N(CC2CCC2)CC[C@@]341 (some centres undefined) | – | – | > 26 | ED50 (Mus musculus [13]): inactive
CC(C)=CCN1CC[C@@]2(C)c3cc(O)ccc3C[C@@H]1[C@@H]2C | 13 | – | 36.4 | –
CC[C@@H]1C2[C@H]3Cc4ccc(O)c5c4[C@@]2(CCN3CC2CCC2)[C@@H](O5)C(=O)C1(C)C (some centres undefined) | 18.5 | – | 2.8 | –
